Test results from ChEMBL document CHEMBL3243926, “Prodrugs of 9-beta-D-arabinofuranosyladenine. 1. Synthesis and evaluation of some 5'-(O-acyl) derivatives” (J Med Chem, 1978).
Converted amounts (≈) assume the structure as drawn.

Legend:
Human alphaherpesvirus 1 [1] = assay: Antiviral activity against HSV-1 assessed at 6 ug/ml by plaque reduction assay relative to control; assay type: functional; parameters: scale not given: the % may be the effect or the level left
[2] = Aqueous solubility of the compound at 0.1 M phosphate buffer after 16 hrs by UV spectrometry; assay type: physicochemical
Method in brief: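 Excess solid (10 mg) was agitated for 16 h with 5 mL of 0.1 M phosphate buffer. The mixture was filtered through sintered glass to remove undissolved solid. Dissolved concentration was determined from UV absorbance against values previously determined in buffer.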

Human alphaherpesvirus 1 [3] = assay: Antiviral activity against HSV-1 assessed at 17 ug/ml by plaque reduction assay relative to control; assay type: functional; parameters: scale not given: the % may be the effect or the level left
Human alphaherpesvirus 1 [4] = assay: Antiviral activity against HSV-1 assessed at 6.5 ug/ml by plaque reduction assay relative to control; assay type: functional; parameters: scale not given: the % may be the effect or the level left
Adenosine deaminase [5] = biological target: T1, Adenosine deaminase (Bos taurus, UniProt P56658); assay: Stability of the compound assessed as calf mucosal adenosine deaminase-mediated drug metabolism; assay type: ADME; details: cattle
T1 sequence (P56658 whole entry): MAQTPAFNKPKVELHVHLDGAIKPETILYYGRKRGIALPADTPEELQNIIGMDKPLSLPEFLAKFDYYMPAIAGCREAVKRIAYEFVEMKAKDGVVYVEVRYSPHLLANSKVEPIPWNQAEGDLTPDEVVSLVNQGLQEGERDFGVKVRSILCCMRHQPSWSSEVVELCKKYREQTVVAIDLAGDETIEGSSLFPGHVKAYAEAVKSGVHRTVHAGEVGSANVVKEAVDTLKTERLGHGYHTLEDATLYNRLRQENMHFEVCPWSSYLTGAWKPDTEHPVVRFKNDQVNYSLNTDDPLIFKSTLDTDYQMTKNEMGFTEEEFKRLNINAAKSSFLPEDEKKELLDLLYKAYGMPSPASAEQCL

[6] = Aqueous stability of the compound assessed as time required for 10% decomposition at 25 degC by Arrhenius plot; assay type: physicochemical; details: buffer
Method in brief: (§1)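 Ester hydrolysis was followed at pH 6.56 at 60, 80 and 100 °C by HPLC (40:60 methanol-water, 254-nm detection). First-order rates came from log[ester] vs time. An Arrhenius plot of log rate vs reciprocal temperature (K) was extrapolated to 25 °C.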

Adenosine deaminase [7] = biological target: T1, Adenosine deaminase; assay: Inhibition of calf mucosal adenosine deaminase
Human alphaherpesvirus 1 [8] = assay: Antiviral activity against HSV-1 assessed at 0.6 ug/ml by plaque reduction assay relative to control; assay type: functional; parameters: scale not given: the % may be the effect or the level left
[9] = Aqueous stability of the compound assessed as hydrolysis rate at 25 degC by Arrhenius plot; assay type: physicochemical; details: buffer; method in brief: as §1
[10] = Half life of the compound; assay type: physicochemical
Human alphaherpesvirus 1 [11] = assay: Antiviral activity against HSV-1 assessed at 20 ug/ml by plaque reduction assay relative to control; assay type: functional; parameters: scale not given: the % may be the effect or the level left
Human alphaherpesvirus 1 [12] = assay: Antiviral activity against HSV-1 assessed at 7 ug/ml by plaque reduction assay relative to control; assay type: functional; parameters: scale not given: the % may be the effect or the level left
Human alphaherpesvirus 1 [13] = assay: Antiviral activity against HSV-1 assessed at 2 ug/ml by plaque reduction assay relative to control; assay type: functional; parameters: scale not given: the % may be the effect or the level left

| Structure (SMILES) | solubility at 16 h [2] [µg/mL] | Stability (Adenosine deaminase [5]) | Activity (Human alphaherpesvirus 1 [1]) [%] | Activity (Human alphaherpesvirus 1 [4]) [%] | also measured |
| --- | --- | --- | --- | --- | --- |
| CCCCCC(=O)OC[C@H]1O[C@@H](n2cnc3c(N)ncnc32)[C@@H](O)[C@@H]1O | 2500 (≈ 6.84 mM) | Stable |  | 25 |  |
| Nc1ncnc2c1ncn2[C@@H]1O[C@H](COC(=O)c2ccccc2)[C@@H](O)[C@@H]1O | 80 (≈ 0.215 mM) |  |  | 71 |  |
| Nc1ncnc2c1ncn2[C@@H]1O[C@H](COC=O)[C@@H](O)[C@@H]1O |  |  |  |  | half-life [10]: 240 h |
| CC(C)(C)C(=O)OC[C@H]1O[C@@H](n2cnc3c(N)ncnc32)[C@@H](O)[C@@H]1O | 7000 (≈ 19.9 mM) | Stable |  |  | Activity (Human alphaherpesvirus 1 [11]): 11% |
| Nc1ncnc2c1ncn2[C@@H]1O[C@H](COC(=O)CCc2ccccc2)[C@@H](O)[C@@H]1O | 1500 (≈ 3.76 mM) |  |  |  | Activity (Human alphaherpesvirus 1 [12]): 29% |
| CCCCCCCC(=O)OC[C@H]1O[C@@H](n2cnc3c(N)ncnc32)[C@@H](O)[C@@H]1O | 100 (≈ 0.254 mM) |  |  |  | Activity (Human alphaherpesvirus 1 [13]): 45% |
| Nc1ncnc2c1ncn2[C@@H]1O[C@H](CO)[C@@H](O)[C@@H]1O [VIDARABINE] |  |  | 54 | 63 | Activity (Human alphaherpesvirus 1 [12]): 63%; Activity (Human alphaherpesvirus 1 [11]): 69%; Activity (Human alphaherpesvirus 1 [13]): 64%; Activity (Human alphaherpesvirus 1 [8]): 0%; Activity (Human alphaherpesvirus 1 [3]): 100% |

Further lines, with some results ahead:

| solubility at 16 h [2] [µg/mL] | Stability (Adenosine deaminase [5]) | Structure (SMILES) | Activity (Human alphaherpesvirus 1 [1]) [%] | Activity (Human alphaherpesvirus 1 [4]) [%] | also measured |
| --- | --- | --- | --- | --- | --- |
| 16100 (≈ 47.7 mM) |  | CCCC(=O)OC[C@H]1O[C@@H](n2cnc3c(N)ncnc32)[C@@H](O)[C@@H]1O | 67 |  |  |
| 6600 (≈ 21.3 mM) |  | CC(=O)OC[C@H]1O[C@@H](n2cnc3c(N)ncnc32)[C@@H](O)[C@@H]1O |  |  | Activity (Human alphaherpesvirus 1 [3]): 86% |
| 8400 (≈ 23.9 mM) | Stable | CCCCC(=O)OC[C@H]1O[C@@H](n2cnc3c(N)ncnc32)[C@@H](O)[C@@H]1O | 100 |  | Time [6]: 2.25 yr; Ki (Adenosine deaminase [7]): 11 µM; Activity (Human alphaherpesvirus 1 [8]): 90%; Drug degradation [9]: 5.4 ×10⁻⁶ /hr |
| 9200 (≈ 28.5 mM) |  | CCC(=O)OC[C@H]1O[C@@H](n2cnc3c(N)ncnc32)[C@@H](O)[C@@H]1O | 83 |  |  |
| 7800 (≈ 21.3 mM) | Stable | CC(C)(C)CC(=O)OC[C@H]1O[C@@H](n2cnc3c(N)ncnc32)[C@@H](O)[C@@H]1O |  | 10 |  |
| 19800 (≈ 56.4 mM) | Stable | CC(C)CC(=O)OC[C@H]1O[C@@H](n2cnc3c(N)ncnc32)[C@@H](O)[C@@H]1O |  |  | Activity (Human alphaherpesvirus 1 [12]): 53% |
